An excerpt weighted towards active compounds, which were near 2.2% of everything screened.
p97 ATPase inh: inhibitors of human p97 ATPase, primary screen, biochemical. inhibition, % at 8 µM. AID 1481, 2009. 220,000 tested, 0.42% active. Transitional endoplasmic reticulum ATPase (Homo sapiens), P55072. recombinant p97 ATPase, Kinase-Glo ATP luminescence, 3 h; in the data active = inhibition above about 15%
eIF4E-4G inh: eIF4E–eIF4G protein interaction inhibitors, primary screen, biochemical, uHTS, TR-FRET, eIF4GI fragment; Eukaryotic translation initiation factor 4E (Mus musculus) + Eukaryotic translation …; TR-FRET eIF4E-eIF4GI(517-606) binding, 2 h; inhibition, % at 21.7 µM; 220,000 tested, 0.37% active; AID 782, 2007;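 active = inhibition above about 30%, limit read from the data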
14-3-3 Bad PPI: inhibitors of 14-3-3 zeta/Bad binding, primary screen, biochemical, TR-FRET, bovine 14-3-3 zeta; TR-FRET 14-3-3zeta/Dy647-pBad peptide displacement, 1 h; inhibition, % at 21.7 µM; 220,000 tested, 0.71% active; AID 781, 2007;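 active = inhibition above about 70%, limit read from the data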
Target sequence (P63103 whole entry, looked up): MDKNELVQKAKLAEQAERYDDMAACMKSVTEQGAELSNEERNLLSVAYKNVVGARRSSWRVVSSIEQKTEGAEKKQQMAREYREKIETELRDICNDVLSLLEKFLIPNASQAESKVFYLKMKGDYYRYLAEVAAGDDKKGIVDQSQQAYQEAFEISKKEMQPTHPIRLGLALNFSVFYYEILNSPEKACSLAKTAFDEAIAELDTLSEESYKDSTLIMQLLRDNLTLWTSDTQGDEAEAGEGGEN
Hck Nef HTS: inhibitors of Nef-activated human Hck kinase, primary screen, biochemical, Z-Lyte FRET, 384-well, Hck-YEEI. 220,000 tested, 0.68% active. inhibition, % at 20 µM. Recombinant Hck-YEEI plus Nef, Z-Lyte FRET kinase assay;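 active = Hck-Nef kinase inhibition above about 50%, limit read from the data; inactive = inhibition below that limit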
PERK inhibitor: block of dimerizer-induced PERK translation repression, primary screen, PERK inhibitor project, CHO PERK-DD cells, SEAP luminescence, HTS; CHO PERK-DD fusion, SEAP luminescence translation reporter; inhibition, % at 5.6 µM; 220,000 tested, 0.17% active; AID 1416, 2008;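 active = inhibition above the mean inhibition of all tested compounds plus 3 SD, set separately per screening campaign, cut at about 2.9% in these data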;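 note: PERK kinase domain activated by AP20187 dimerizer at 100 nM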
Calb biofilm kill: clotrimazole potentiators killing C. albicans biofilm, primary screen, 4-compound mixtures. C. albicans biofilm persisters + clotrimazole, fluorescence viability; primary screen in compound mixtures of four per well. inhibition, % at 7.6 µM. 120,000 tested, 0.02% active. AID 1242, 2008;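 active = inhibition above 30.3% in the primary screen of four-compound pools, then above 30% when the compound was retested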;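 note: compounds exposed to preformed 24 h biofilms for 48 h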
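Test system: C. albicans biofilms. Buffer or medium: RPMI/MOPS medium, pH 7.0. Timing: 48 h compound exposure at 37 °C. Technique: Alamar Blue fluorescence. Evaluation: percent inhibition of biofilm viability.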
Each line names hits and unclear results; the compound was inactive in the other large screens; [ ] = dose if it differs, or a comment.

O=Cc1cccn1-c1nccc(-c2ccco2)n1	none
O=C(CSc1nc2c([nH]c3ccccc32)c(=O)n1-c1cccc(Cl)c1)N1CCOCC1	Hck Nef HTS 53 (no result: Calb biofilm kill)
CCCCCCOc1ccc(-c2ccc(C#N)cn2)cc1	PERK inhibitor 3.1 (no result: Calb biofilm kill)
O=C(Nc1cc(Cl)cc(Cl)c1)N1CCCC1	none
Cc1cccn2c(=O)c3cc(C(=O)NCC4CCCO4)c(=N)n(CCN4CCOCC4)c3nc12 (stereo not drawn)	none (no result: eIF4E-4G inh, 14-3-3 Bad PPI, Calb biofilm kill)
CC(C)(C)C(=O)/C=C(\N)c1ccncc1	none (no result: Calb biofilm kill)
O=C(COC(=O)c1ccc2ncsc2c1)Nc1ncc(Cl)cc1Cl	14-3-3 Bad PPI 73[fluorescence artefact?]
CCCN1C(=O)C2(/C(=C(\O)c3ccc4c(c3)OCCO4)C(=O)C(=O)N2CCCOC)c2ccccc21 (stereo not drawn)	none (no result: Calb biofilm kill)
Cc1cccc(-n2c(O)c(C=Nc3ccccc3-c3n[nH]c(=S)[nH]c3=O)c3ccccc3c2=O)n1	eIF4E-4G inh 50
Cc1cc(NCCCn2ccnc2)n2c(nc3ccccc32)c1C#N	Hck Nef HTS 64 (not shown: Calb biofilm kill)
CCCC(=O)N=c1sc2c(OC)ccc(OC)c2n1C	none
COC(=O)C1=CN(C(C)C)C=C(C(=O)OC)C1c1cc(Br)c(OC)c(OC)c1	Hck Nef HTS 61.0
NNC(=O)CNC(=O)CNS(=O)(=O)c1ccccc1	none
S=c1[nH]nc(NCCCN2CCOCC2)s1	eIF4E-4G inh 42
CCC(=O)NNc1nc2c(F)cccc2s1	none
Cc1ccc(NC(=O)/C(CN(C)C)=N\O)cc1	14-3-3 Bad PPI 93.4[fluorescence artefact?] (no result: Calb biofilm kill)
Cc1ccc(NC(=S)NCc2ccc3c(c2)cc(C)n3C)c(C)c1	none
COc1cc([N+](=O)[O-])cc(/C=N/NC(=O)C(C)Nc2cccc(C)c2)c1O (stereo not drawn)	none
CCN(CCNCC(O)COCc1ccc(Cl)cc1)c1cccc(C)c1 (stereo not drawn)	none
Cc1cccc(/C=N/n2c(-c3ccco3)n[nH]c2=S)c1	PERK inhibitor 3.5
O=C1CC(c2ccco2)CC(O)=C1C=Nc1cc(Cl)cc(Cl)c1 (stereo not drawn)	eIF4E-4G inh 52 (no result: Calb biofilm kill)
CCCCCCCCCCCCCCCCn1cc[n+](C)c1	eIF4E-4G inh 43, 14-3-3 Bad PPI 95
O=C(CN1CCCCCCC1)Nc1cccc(Cl)c1Cl	none
Nc1nc(-c2ccc3c(c2)NC(=O)CO3)cs1	14-3-3 Bad PPI 78 (no result: Calb biofilm kill)
Nc1cc(OCC(F)(F)F)cc([N+](=O)[O-])c1	none
COc1ccc(-c2cc([C@H]3[C@@H]4C=CCC[C@@]4(C)C(=O)N3Cc3ccccc3)ccc2F)cc1	eIF4E-4G inh 44.8 (no result: p97 ATPase inh, PERK inhibitor)
CN(C)CCOCCOc1ccccc1-c1ccccc1	14-3-3 Bad PPI 87.0 (no result: Calb biofilm kill)
CCc1nnc(NS(=O)(=O)c2ccc(NC(=S)NC(=O)c3ccccc3)cc2)s1	none
Cc1ccc(S(=O)(=O)NCC(=O)N(CC(=O)NCC2CCCO2)C2CCCC2)cc1 (stereo not drawn)	eIF4E-4G inh 91.3[fluorescence artefact?] (no result: Calb biofilm kill)
C=CCCCCCCCCC(=O)Nc1ncccn1	none
COC(=O)C(C(=O)OC)c1ncccc1[N+](=O)[O-]	14-3-3 Bad PPI 85
CSc1nc(Cl)c(C#N)c(-c2ccc(C)cc2)n1	14-3-3 Bad PPI 77 (no result: Calb biofilm kill)
Cc1ccc(OCC(O)CN2CCN(Cc3ccc4c(c3)OCO4)CC2)c(C)c1 (stereo not drawn)	14-3-3 Bad PPI 77 (no result: Calb biofilm kill)
Cc1cccc(/C=N/n2c(C)nnc2C)c1	PERK inhibitor 3.1 (no result: Calb biofilm kill)
CN1CCN(Cc2cn[nH]c2-c2ccc(F)cc2F)[C@@H](c2ccccc2)C1	none
O=C(N=C1c2ccccc2CN1c1cccc(Cl)c1)c1cccnc1	none
COc1ccccc1-c1nnc(NC(=O)c2ccc3c(c2)OCO3)s1	14-3-3 Bad PPI 71
CCOC(=O)c1cc2c(=O)n3ccccc3nc2n(Cc2ccco2)c1=NC(=O)c1ccccc1OCC	none
O=C(CCCC(=O)N/N=C/c1ccccc1C(=O)O)N/N=C/c1ccccc1C(=O)O	PERK inhibitor 3.5
CNc1ncnc(Sc2ccc(Cl)cc2)c1[N+](=O)[O-]	none
c1csc(-c2nn3c(Cn4cnc5ccccc54)nnc3s2)c1	eIF4E-4G inh 33 (no result: Calb biofilm kill)
O=c1cc(-c2ccc([N+](=O)[O-])cc2)nc2cc(-c3ccc(Cl)cc3)[nH]n12	14-3-3 Bad PPI 89[fluorescence artefact?]
Oc1c(Cl)cc(Cl)c2cccnc12	Calb biofilm kill 43
COc1ccc(C2C(C#N)=C(C)NC3=C2C(=O)CC(C)(C)C3)cc1 (stereo not drawn)	none (no result: Calb biofilm kill)
Cc1ccc2sc(N(CCCN(C)C)C(=O)c3ccc(Br)s3)nc2c1C	none
Cc1ccccc1C(=O)NC(=S)Nc1ccc(Cc2ccncc2)cc1	none
O=[N+]([O-])c1ccc(C2NS(=O)(=O)N=C3CCCCCN32)cc1 (stereo not drawn)	PERK inhibitor 3.6
COc1cc(C(=O)NCc2ccccc2)cc(Br)c1OC	none
Cc1ccc(SCCCn2cncn2)cc1	none (no result: Calb biofilm kill)
CCCC1=C(C(=O)OCC)C(c2sccc2C)n2ncnc2N1 (stereo not drawn)	none
Cc1nc(SCc2cccc(F)c2)c2oc3ccccc3c2n1	none
O=c1c2ccccc2n(CC(O)CN2CCCCC2)c2ccccc12 (stereo not drawn)	Hck Nef HTS 153.6
CC(=O)C1=C(C)NC(SCc2cccc3ccccc23)=C(C#N)C1c1ccco1 (stereo not drawn)	none
O=C(Nc1nc2ccc(S(=O)(=O)N3CCCCC3)cc2s1)c1ccncc1	none (no result: Calb biofilm kill)

High-throughput results (PubChem)
